Source: PMC3477254 (ACS chemical biology, 2012)
Entries after “also recorded” stand apart in the source; their conditions may differ.

Assays:
fully paired RNAs = assay: Competition dialysis, fully paired RNAs; format: binding; conditions: 2 µM RNA, 0.7 µM ligand
In short: (§1)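 2 µM RNA or DGCR8Δ protein was placed in dialysis units (MWCO 2,000) immersed in 0.7 µM ligand. Two buffer-only units were tracked by absorbance to confirm equilibration. SDS was then added to 1% final, and absorbance gave total ligand inside the units and free ligand in the dialysate. Bound ligand was calculated as total minus free.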

r(CGG)12-DGCR8Δ complex = assay: TR-FRET protein displacement assay; format: biochemical
DGCR8Δ = assay: Competition dialysis, DGCR8Δ; format: binding; conditions: 2 µM protein, 0.7 µM ligand
In short: as §1

[1] = test system: PLEKHH2 alternative splicing in COS7 cells; assay: PLEKHH2 mini-gene splicing control; format: cell-based; conditions: 500 µM; splicing not regulated by Sam68
In short: (§2)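 COS7 cells were co-transfected with the 60 CGG-repeat mini-gene and a PLEKHH2 or cTNT mini-gene, whose splicing is not under Sam68 control. Compound treatment and RT-PCR followed the same procedure: medium with test compound for 16–24 h, total RNA extraction, reverse transcription, 25–30 PCR cycles, then gel separation and quantification of the splice isoforms.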

[2] = test system: Bcl-x exon 2 alternative splicing in COS7 cells; assay: Bcl-x pre-mRNA splicing by RT-PCR in FXTAS cell model; format: cell-based
In short: (§3)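 COS7 cells were grown in DMEM with 10% FBS and GlutaMax. At 90–95% confluency they were transfected with equal amounts of a plasmid carrying 60 CGG repeats and an SMN2 or Bcl-x mini-gene. About 5 h later, medium containing test compound replaced the transfection mix. After 16–24 h, total RNA was extracted with on-column DNase digestion. Roughly 300 ng was reverse transcribed and 150 ng went to PCR for 25–30 cycles. Isoforms were gel-separated, imaged and quantified.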

[3] = test system: SMN2 exon 7 alternative splicing in COS7 cells; assay: SMN2 pre-mRNA splicing by RT-PCR in FXTAS cell model; format: cell-based
In short: as §3

[4] = biological target: RNA containing one 5’CGG/3’GGC motif (1x1 nucleotide GG internal loop); assay: RNA-binding assay via Hoechst 33258 dye displacement; conditions: competition with Hoechst 33258 (1 µM), RNA 1 µM
In short: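 RNA was annealed at 60 °C for 5 min in phosphate buffer (8 mM Na₂HPO₄ pH 7.0, 185 mM NaCl, 0.1 mM EDTA, BSA), then slow-cooled. Titrating RNA into 1000 nM Hoechst 33258 (ex 360/40, em 460/40 nm) gave the dye Kd. Test compound was then titrated into 1 µM RNA plus 1 µM Hoechst. Loss of fluorescence was fit to a competitive binding equation to obtain Kd.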

r(CGG)12 = assay: Competition dialysis, r; format: binding; conditions: 2 µM RNA, 0.7 µM ligand
In short: as §1

[5] = test system: r(CGG)^exp nuclear foci in COS7 cells; assay: FISH assay of r; format: cell-based; conditions: COS7 cells expressing r(CGG)60 and GFP
In short: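 COS7 cells on coverslips were co-transfected with r(CGG)60 and GFP plasmids, then treated with test compound. Cells were fixed in 4% paraformaldehyde for 15 min and permeabilized with 0.5% Triton X-100. They were prehybridized for 30 min in 2X SSC/40% formamide, then hybridized for 2 h with a (CCG)8-Cy3 DNA probe. After DAPI counterstaining, cells were imaged by confocal or fluorescence microscopy; only GFP-positive cells were scored for nuclear foci.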

[6] = test system: cardiac troponin T (cTNT) alternative splicing in COS7 cells; assay: cTNT mini-gene splicing control; format: cell-based; conditions: 500 µM; splicing not regulated by Sam68
In short: as §2

[7] = COS7 cells expressing r(CGG)60, 100 µM
[8] = COS7 cells expressing r(CGG)60, 500 µM
[9] = cells that do not express r(CGG)60

Cc1c2cc[n+](CCN3CCCCC3)cc2c(C)c2c1[nH]c1ccc(O)cc12 [1a, 9-hydroxy-5,11-dimethyl-2-(2-(piperidin-1-yl)ethyl)-6H-pyrido[4,3-b]carbazol-2-ium]
Amount of ligand partitioned into fully paired RNAs relative to r(CGG)12 (fully paired RNAs): less than half
Percentage displacement at 25 µM (r(CGG)12-DGCR8Δ complex; 25 µM compound, protein displaced from r(CGG)12): 85 ± 1%
IC50 (r(CGG)12-DGCR8Δ complex; read-out: IC50 for disruption of the r(CGG)12-DGCR8Δ complex, TR-FRET assay): 13 ± 0.4 µM
Binding to DGCR8Δ (DGCR8Δ): very little binding
Effect on PLEKHH2 alternative splicing [1]: did not affect
Improvement of Bcl-x splicing dysregulation [2, 7]: Statistically significant improvement
Bcl-x splicing [2, 8]: restoration of wild type splicing patterns
Bcl-x pre-mRNA splicing defects ([2]; COS7 cells, CGG 60X mini-gene, Figure 4B): improves Bcl-x pre-mRNA splicing defects
Effect on Bcl-x splicing [2, 9]: No statistically significant effect
Improvement of SMN2 splicing defects ([3]; COS7 cells expressing r(CGG)60, 20 µM): improvement of SMN2 splicing defects can be observed
SMN2 pre-mRNA splicing level relative to wild type [3, 7]: approximately 70 % of wild type
SMN2 pre-mRNA splicing [3, 8]: restores pre-mRNA splicing to levels wild type
SMN2 pre-mRNA splicing defects ([3]; COS7 cells, CGG 60X mini-gene, Figure 4A): improves SMN2 pre-mRNA splicing defects
Effect on SMN2 splicing [3, 9]: No statistically significant effect
Kd [4]: 0.076 ± 0.004 µM
Binding to r(CGG)12 (r(CGG)12): binds tightly
Size and number of r(CGG)exp nuclear foci [5]: reduces the size and the number of foci; also recorded: decreases r(CGG)^exp-protein aggregates
Effect on cTNT alternative splicing [6]: did not affect
